Calls of active or inactive are those of the source. The rule behind the calls is not given here.
Tests used:
[1] = biological target: T1, Receptor-interacting serine/threonine-protein kinase 1 (Homo sapiens, UniProt Q13546); assay: Binding affinity to wild-type human partial length RIPK1 (M1 to K305 residues) expressed in bacterial expression system after 1 hr by quantitative PCR based KINOMEscan assay
T1 sequence (Q13546 whole entry): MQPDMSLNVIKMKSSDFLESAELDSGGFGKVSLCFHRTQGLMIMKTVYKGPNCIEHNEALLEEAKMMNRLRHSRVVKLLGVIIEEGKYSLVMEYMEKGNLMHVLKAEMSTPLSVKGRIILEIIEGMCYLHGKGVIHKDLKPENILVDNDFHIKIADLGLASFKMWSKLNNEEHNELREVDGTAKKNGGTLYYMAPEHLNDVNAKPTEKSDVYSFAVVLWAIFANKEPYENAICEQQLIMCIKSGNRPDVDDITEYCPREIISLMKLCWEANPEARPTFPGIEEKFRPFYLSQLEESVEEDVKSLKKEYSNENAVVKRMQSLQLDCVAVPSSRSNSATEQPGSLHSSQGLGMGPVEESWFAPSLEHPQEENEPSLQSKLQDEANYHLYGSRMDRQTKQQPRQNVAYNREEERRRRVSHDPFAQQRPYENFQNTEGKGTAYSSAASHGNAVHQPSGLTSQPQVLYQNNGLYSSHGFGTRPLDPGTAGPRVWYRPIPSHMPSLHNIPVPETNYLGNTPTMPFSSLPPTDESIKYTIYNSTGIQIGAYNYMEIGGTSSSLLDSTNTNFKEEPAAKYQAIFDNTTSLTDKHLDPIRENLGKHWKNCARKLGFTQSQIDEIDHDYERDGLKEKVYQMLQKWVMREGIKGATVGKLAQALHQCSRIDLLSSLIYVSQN
Procedure, shortened: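 KINOMEscan competition binding. Bound kinase eluted with 0.5 μM nonbiotinylated ligand for 30 min and quantified by qPCR. Duplicates averaged.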

[2] = Cytotoxicity against human HT-29 cells measured after 12 hrs by CellTiter-Glo Luminescent assay; format: cell-based
[3] = biological target: Fibroblast growth factor receptor 2 (Homo sapiens) (UniProt P21802); assay: Inhibition of wild-type human partial length FGFR2 (D457 to E769 residues) expressed in bacterial expression system assessed as enzyme remaining activity at 1000 nM by Kinomescan method relative to control
[4] = biological target: RAF proto-oncogene serine/threonine-protein kinase (Homo sapiens) (UniProt P04049); assay: Inhibition of wild-type human partial length RAF1 (I330 to T640 residues) expressed in bacterial expression system assessed as enzyme remaining activity at 1000 nM by Kinomescan method relative to control
Sequence of RAF proto-oncogene serine/threonine-protein kinase (Homo sapiens) (P04049 whole entry, the tested form may be a part): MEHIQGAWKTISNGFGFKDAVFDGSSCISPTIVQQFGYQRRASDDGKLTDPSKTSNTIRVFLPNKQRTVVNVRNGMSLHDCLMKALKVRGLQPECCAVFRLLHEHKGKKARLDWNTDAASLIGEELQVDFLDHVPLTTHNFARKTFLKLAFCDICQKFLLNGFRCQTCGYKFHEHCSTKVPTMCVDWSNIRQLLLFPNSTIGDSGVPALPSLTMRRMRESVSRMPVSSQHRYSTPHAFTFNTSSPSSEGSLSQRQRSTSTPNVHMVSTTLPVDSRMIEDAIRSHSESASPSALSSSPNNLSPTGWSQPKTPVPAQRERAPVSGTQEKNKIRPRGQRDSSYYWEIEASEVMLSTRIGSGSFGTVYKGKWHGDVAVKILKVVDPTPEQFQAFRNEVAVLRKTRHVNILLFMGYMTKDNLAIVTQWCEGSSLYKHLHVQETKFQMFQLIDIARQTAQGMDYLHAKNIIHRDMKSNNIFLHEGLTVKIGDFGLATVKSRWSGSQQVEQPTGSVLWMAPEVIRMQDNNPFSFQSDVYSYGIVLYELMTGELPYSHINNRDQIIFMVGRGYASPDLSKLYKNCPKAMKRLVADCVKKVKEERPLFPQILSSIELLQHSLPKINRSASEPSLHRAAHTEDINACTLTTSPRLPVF

[5] = biological target: Cyclin-dependent kinase 3 (Homo sapiens) (UniProt Q00526); assay: Inhibition of wild-type human full length CDK3 (M1 to H305 residues) expressed in bacterial expression system assessed as enzyme remaining activity at 1000 nM by Kinomescan method relative to control
Sequence of Cyclin-dependent kinase 3 (Homo sapiens) (Q00526 whole entry, looked up, the tested form may be a part): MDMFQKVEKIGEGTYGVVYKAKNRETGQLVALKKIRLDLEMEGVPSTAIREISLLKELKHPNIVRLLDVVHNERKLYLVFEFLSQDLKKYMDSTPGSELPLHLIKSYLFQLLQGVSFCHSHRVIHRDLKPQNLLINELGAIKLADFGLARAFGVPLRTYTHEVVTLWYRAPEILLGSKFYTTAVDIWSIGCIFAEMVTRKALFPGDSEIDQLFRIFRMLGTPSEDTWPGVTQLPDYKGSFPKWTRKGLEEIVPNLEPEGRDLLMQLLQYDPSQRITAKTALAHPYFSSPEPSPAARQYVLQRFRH

[6] = biological target: Cyclin-dependent kinase 7 (Homo sapiens) (UniProt P50613); assay: Inhibition of wild-type human full length CDK7 (M1 to L344 residues) expressed in mammalian expression system assessed as enzyme remaining activity at 1000 nM by Kinomescan method relative to control
Sequence of Cyclin-dependent kinase 7 (Homo sapiens) (P50613 whole entry, the tested form may be a part): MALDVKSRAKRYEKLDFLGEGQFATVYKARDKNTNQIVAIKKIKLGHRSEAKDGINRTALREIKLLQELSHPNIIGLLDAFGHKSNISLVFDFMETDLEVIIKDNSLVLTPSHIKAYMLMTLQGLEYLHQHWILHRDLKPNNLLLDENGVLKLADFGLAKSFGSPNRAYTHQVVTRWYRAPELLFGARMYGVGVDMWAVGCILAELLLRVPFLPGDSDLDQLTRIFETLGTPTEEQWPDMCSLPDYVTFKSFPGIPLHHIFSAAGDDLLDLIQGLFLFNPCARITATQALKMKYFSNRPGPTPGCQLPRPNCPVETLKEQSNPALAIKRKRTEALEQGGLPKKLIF

[7] = biological target: Dual specificity mitogen-activated protein kinase kinase 2 (Homo sapiens) (UniProt P36507); assay: Inhibition of wild-type human full length MEK2 (M1 to V400 residues) expressed in mammalian expression system assessed as enzyme remaining activity at 1000 nM by Kinomescan method relative to control
Sequence of Dual specificity mitogen-activated protein kinase kinase 2 (Homo sapiens) (P36507 whole entry, the tested form may be a part): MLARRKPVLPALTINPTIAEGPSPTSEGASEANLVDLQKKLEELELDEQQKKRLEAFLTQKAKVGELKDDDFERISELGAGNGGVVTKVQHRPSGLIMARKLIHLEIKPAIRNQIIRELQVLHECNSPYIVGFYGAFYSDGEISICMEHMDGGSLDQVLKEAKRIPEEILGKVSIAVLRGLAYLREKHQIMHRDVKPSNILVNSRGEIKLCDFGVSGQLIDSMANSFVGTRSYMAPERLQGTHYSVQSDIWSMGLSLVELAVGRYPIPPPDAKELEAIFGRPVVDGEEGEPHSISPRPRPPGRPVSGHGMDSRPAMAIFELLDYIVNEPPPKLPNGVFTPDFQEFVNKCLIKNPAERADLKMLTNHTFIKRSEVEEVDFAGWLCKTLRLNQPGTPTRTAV

[8] = biological target: Mitogen-activated protein kinase 14 (Homo sapiens) (UniProt Q16539); assay: Inhibition of wild-type human full length p38-alpha (M1 to S360 residues) expressed in bacterial expression system assessed as enzyme remaining activity at 1000 nM by Kinomescan method relative to control
Sequence of Mitogen-activated protein kinase 14 (Homo sapiens) (Q16539 whole entry, the tested form may be a part): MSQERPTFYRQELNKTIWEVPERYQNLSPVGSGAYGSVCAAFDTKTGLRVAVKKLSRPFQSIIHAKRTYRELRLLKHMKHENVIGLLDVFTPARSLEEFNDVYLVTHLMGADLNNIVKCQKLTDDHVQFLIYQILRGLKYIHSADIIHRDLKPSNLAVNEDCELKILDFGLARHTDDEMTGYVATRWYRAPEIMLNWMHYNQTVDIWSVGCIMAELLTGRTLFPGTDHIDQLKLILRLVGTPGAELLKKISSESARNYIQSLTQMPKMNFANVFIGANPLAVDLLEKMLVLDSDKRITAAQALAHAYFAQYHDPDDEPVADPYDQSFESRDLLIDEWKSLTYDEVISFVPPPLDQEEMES

[9] = biological target: Inhibitor of nuclear factor kappa-B kinase subunit beta (Homo sapiens) (UniProt O14920); assay: Inhibition of wild-type human full length IKK-beta (M1 to S756 residues) expressed in mammalian expression system assessed as enzyme remaining activity at 1000 nM by Kinomescan method relative to control
Sequence of Inhibitor of nuclear factor kappa-B kinase subunit beta (Homo sapiens) (O14920 whole entry, the tested form may be a part): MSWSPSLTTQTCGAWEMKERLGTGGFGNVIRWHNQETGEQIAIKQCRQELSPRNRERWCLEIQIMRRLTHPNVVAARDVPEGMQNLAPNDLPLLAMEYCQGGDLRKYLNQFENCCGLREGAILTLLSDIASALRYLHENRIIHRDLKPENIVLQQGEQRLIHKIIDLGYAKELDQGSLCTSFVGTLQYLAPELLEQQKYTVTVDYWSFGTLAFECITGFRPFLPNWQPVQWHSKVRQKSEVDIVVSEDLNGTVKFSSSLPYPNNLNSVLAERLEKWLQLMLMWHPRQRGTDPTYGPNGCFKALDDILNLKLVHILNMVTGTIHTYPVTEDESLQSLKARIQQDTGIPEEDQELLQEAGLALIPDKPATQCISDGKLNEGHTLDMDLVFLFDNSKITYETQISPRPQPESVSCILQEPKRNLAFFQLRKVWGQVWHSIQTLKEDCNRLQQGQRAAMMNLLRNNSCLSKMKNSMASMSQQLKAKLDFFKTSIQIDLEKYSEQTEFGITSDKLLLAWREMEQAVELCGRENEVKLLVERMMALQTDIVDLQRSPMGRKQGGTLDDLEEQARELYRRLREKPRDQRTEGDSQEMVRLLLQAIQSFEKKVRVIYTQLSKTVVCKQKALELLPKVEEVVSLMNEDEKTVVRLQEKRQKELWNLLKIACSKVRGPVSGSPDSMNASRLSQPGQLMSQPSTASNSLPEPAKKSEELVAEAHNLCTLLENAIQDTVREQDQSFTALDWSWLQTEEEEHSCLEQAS

[10] = biological target: Platelet-derived growth factor receptor alpha (Homo sapiens) (UniProt P16234); assay: Inhibition of wild-type human partial length PDGFRA (V575 to D1002 residues) expressed in mammalian expression system assessed as enzyme remaining activity at 1000 nM by Kinomescan method relative to control
Sequence of Platelet-derived growth factor receptor alpha (Homo sapiens) (P16234 whole entry, the tested form may be a part): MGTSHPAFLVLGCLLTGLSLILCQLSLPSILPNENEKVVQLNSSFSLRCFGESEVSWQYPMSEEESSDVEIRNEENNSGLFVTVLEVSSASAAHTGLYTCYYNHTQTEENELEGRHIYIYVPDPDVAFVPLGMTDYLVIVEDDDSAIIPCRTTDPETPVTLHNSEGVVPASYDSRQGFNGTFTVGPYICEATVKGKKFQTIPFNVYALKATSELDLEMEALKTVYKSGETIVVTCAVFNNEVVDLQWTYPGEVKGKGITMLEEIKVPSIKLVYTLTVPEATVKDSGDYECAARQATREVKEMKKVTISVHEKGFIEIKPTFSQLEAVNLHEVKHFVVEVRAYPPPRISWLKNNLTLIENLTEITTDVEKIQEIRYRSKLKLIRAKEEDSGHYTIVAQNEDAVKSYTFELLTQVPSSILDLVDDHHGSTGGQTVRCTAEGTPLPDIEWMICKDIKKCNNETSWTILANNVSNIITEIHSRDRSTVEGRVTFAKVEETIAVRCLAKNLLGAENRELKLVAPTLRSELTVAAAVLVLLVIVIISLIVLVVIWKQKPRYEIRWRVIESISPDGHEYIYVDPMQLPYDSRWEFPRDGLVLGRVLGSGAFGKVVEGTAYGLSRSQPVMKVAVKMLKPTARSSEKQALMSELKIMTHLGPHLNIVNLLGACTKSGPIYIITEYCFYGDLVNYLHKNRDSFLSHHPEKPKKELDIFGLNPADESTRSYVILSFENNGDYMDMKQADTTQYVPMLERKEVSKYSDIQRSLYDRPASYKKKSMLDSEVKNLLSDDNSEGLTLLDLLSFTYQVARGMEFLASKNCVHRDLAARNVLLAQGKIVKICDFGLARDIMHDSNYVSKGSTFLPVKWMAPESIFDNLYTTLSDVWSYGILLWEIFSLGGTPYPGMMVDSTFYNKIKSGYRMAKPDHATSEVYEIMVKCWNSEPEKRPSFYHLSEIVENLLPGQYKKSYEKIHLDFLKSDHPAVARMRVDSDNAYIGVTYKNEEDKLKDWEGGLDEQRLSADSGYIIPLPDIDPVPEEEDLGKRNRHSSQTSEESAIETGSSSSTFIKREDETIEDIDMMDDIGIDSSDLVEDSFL

[11] = biological target: Proto-oncogene tyrosine-protein kinase Src (Homo sapiens) (UniProt P12931); assay: Inhibition of wild-type human partial length SRC (L240 to L536 residues) expressed in bacterial expression system assessed as enzyme remaining activity at 1000 nM by Kinomescan method relative to control
Sequence of Proto-oncogene tyrosine-protein kinase Src (Homo sapiens) (P12931 2-536 limits assumed): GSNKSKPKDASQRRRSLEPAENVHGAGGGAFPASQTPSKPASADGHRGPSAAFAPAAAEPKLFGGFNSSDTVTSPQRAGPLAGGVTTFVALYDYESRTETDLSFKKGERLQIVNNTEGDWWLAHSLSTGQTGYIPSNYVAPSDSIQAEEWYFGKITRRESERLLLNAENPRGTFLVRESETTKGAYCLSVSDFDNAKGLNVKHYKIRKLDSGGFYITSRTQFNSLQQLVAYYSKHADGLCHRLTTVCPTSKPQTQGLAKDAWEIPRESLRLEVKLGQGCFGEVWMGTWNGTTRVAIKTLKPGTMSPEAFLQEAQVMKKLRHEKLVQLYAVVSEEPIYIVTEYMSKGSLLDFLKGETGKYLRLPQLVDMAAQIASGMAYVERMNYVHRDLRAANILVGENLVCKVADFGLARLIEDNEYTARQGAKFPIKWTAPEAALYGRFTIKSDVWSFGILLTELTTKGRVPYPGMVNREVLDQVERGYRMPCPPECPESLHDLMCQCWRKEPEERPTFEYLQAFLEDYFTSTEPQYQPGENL

[12] = biological target: Hepatocyte growth factor receptor (Homo sapiens) (UniProt P08581); assay: Inhibition of wild-type human partial length MET (D1010 to S1367 residues) expressed in bacterial expression system assessed as enzyme remaining activity at 1000 nM by Kinomescan method relative to control
[13] = biological target: T1, Receptor-interacting serine/threonine-protein kinase 1; assay: Inhibition of RIPK1 phosphorylation in TNFalpha/smac mimetic/Z-VAD-fmk stimulated human HT-29 cells at 1 uM treated prior to TNFalpha/smac mimetic/Z-VAD-fmk stimulation and measured after 2 to 4 hrs by SDS-PAGE based immunoblot assay; format: cell-based; details: ht-29, 1 µM
[14] = system: Mus musculus; assay: Protection against TNFalpha/Z-VAD-fmk-induced C57BL/6J mouse model of systemic inflammatory response syndrome assessed as increase in body temperature at 5 to 50 mg/kg, po administered via gavage 2 hrs prior to Z-VAD-fmk addition for 15 mins followed by TNFalpha stimulation for 1 hr and subsequent Z-VAD-fmk addition meaured up to 50 hrs post TNFalpha stimulation by electric thermometer; format: functional, organism-based
Procedure, shortened: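 Female C57BL/6 mice, fasted overnight, n=10 per group. Compound given by oral gavage at 5, 25 or 50 mg/kg 2 h before TNF. z-VAD-fmk 180 µg i.p., then 15 min later mTNF-α 400 µg/kg i.v. in endotoxin-free PBS, then a further 70 µg z-VAD-fmk i.p. 1 h later. Body temperature and survival followed, compared with vehicle by one-way ANOVA.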

[15] = Half-life in Sprague-Dawley rat at 1 mg/kg, iv by LC-tandem mass spectrometry analysis; format: ADME, organism-based; details: in vivo
Procedure, shortened: (§1)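 Male Sprague-Dawley rats dosed once i.v. at 1 mg/kg or intragastrically at 5 mg/kg. Compound dissolved in 5% DMSO, 10% Tween 80, 75% physiological saline at 0.2 and 1 mg/mL. Blood taken at several time points, plasma spun at 4 °C, stored at -80 °C, assayed by LC/MS/MS. Parameters from individual animals by noncompartmental analysis.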

[16] = AUC (0 to t) in Sprague-Dawley rat at 1 mg/kg, iv by LC-tandem mass spectrometry analysis; format: ADME, organism-based; details: in vivo; procedure, shortened: as §1
[17] = Half-life in Sprague-Dawley rat at 5 mg/kg, po by LC-tandem mass spectrometry analysis; format: ADME, organism-based; details: in vivo; procedure, shortened: as §1
[18] = AUC (0 to t) in Sprague-Dawley rat at 5 mg/kg, po by LC-tandem mass spectrometry analysis; format: ADME, organism-based; details: in vivo; procedure, shortened: as §1
[19] = Toxicity in Sprague-Dawley rat at 1 mg/kg, iv or 5 mg/kg, po; format: organism-based; details: in vivo
[20] = system: HT-29; assay: Anti-necroptotic activity in human HT-29 cells assessed as inhibition of […]/SM-164/Z-VAD-fmk-induced necroptosis measured after 16 hrs by celltiter-glo luminescent cell viability assay; details: HT-29, 16 h

## O=C(Nc1cccc(Br)c1)Nc1cc(Oc2ccc3nc(NC(=O)C4CC4)sc3c2)ccc1F
[1]
  Kd: > 5 µM
[2]
  CC50 at 12 h: > 50 µM
[3]
  Activity: 22%
[4]
  Activity: 13%
[5]
  Activity: 96%
[6]
  Activity: 81%
[7]
  Activity: 83%
[8]
  Activity: 23%
[9]
  Activity: 97%
[10]
  Activity: 5.3%
[11]
  Activity: 0%
[12]
  Activity: 14%
[13]
  inhibition (INH): Not Active
[14]
  Activity: Active
[15]
  half-life: 924 min
[16]
  AUC(0-t): 5560 ng·h/mL
[17]
  half-life: 912 min
[18]
  AUC(0-t): 7010 ng·h/mL
[19]
  Activity: Non-Toxic
[20]
  EC50: 440 nM

Reference: ChEMBL document CHEMBL4406794, “N-(7-Cyano-6-(4-fluoro-3-(2-(3-(trifluoromethyl)phenyl)acetamido)phenoxy)benzo[d]thiazol-2-yl)cyclopropanecarboxamide (TAK-632) Analogues as Novel Necroptosis Inhibitors by Targeting Receptor-Interacting Protein Kinase 3 (RIPK3): Synthesis, Structure-Activity Relationships, and in Vivo Efficacy” (J Med Chem, 2019)
